Assay results reported in ChEMBL document CHEMBL3091355, “Designing and synthesis of novel antimicrobial heterocyclic analogs of fatty acids” (2013).
Values after ≈ are worked out from the molar mass of the structure shown.

Assays:
Type in all cases: functional
Escherichia coli [1] = assay: Antibacterial activity against Escherichia coli ATCC 25922 after 24 hrs by broth micro dilution method; conditions: ATCC 25922, 24 h
Summary of the method: (§1)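 MIC by broth microdilution; growth read visually and spectrophotometrically. MIC taken as the lowest concentration giving complete inhibition of bacterial growth.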

Klebsiella pneumoniae [2] = assay: Antibacterial activity against Klebsiella pneumoniae clinical isolate after 24 hrs by broth micro dilution method
Candida tropicalis [3] = assay: Antifungal activity against Candida tropicalis after 20 hrs by agar dilution method
Pichia kudriavzevii [4] = assay: Antifungal activity against Candida krusei after 20 hrs by agar dilution method
Nakaseomyces glabratus [5] = assay: Fungicidal activity against Candida glabrata by micro dilution method
Nakaseomyces glabratus [6] = assay: Antifungal activity against Candida glabrata after 20 hrs by agar dilution method
Streptococcus pyogenes [7] = assay: Antibacterial activity against Streptococcus pyogenes clinical isolate after 24 hrs by disc diffusion method
Candida albicans [8] = assay: Fungicidal activity against Candida albicans clinical isolate by micro dilution method
Candida parapsilosis [9] = assay: Fungicidal activity against Candida parapsilosis clinical isolate by micro dilution method; conditions: Lodderomyces parapsilosis
Candida albicans [10] = assay: Antifungal activity against fluconazole, itraconazole-resistant Candida albicans clinical isolate after 20 hrs by agar dilution method
Summary of the method: (§2)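 Clinical Candida isolates purified and subcultured on SC, SCC and PDA media before testing. Compounds were dissolved in DMSO as a stock, then diluted into solid PDA medium to final concentrations of 0.0312 to 256.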

Candida tropicalis [11] = assay: Fungicidal activity against Candida tropicalis clinical isolate by micro dilution method
Candida tropicalis [12] = assay: Antifungal activity against fluconazole, itraconazole-resistant Candida tropicalis clinical isolate after 20 hrs by agar dilution method; summary of the method: as §2
Candida parapsilosis [13] = assay: Antifungal activity against Candida parapsilosis after 20 hrs by agar dilution method; conditions: Lodderomyces parapsilosis
Pseudomonas aeruginosa [14] = assay: Antibacterial activity against Pseudomonas aeruginosa ATCC 27853 after 24 hrs by disc diffusion method
Summary of the method: (§3)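 Disk diffusion on agar; activity measured as the halo zone of inhibition around the disk.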

Candida albicans [15] = assay: Fungicidal activity against fluconazole, itraconazole-resistant Candida albicans clinical isolate by micro dilution method
Pichia kudriavzevii [16] = assay: Fungicidal activity against Candida krusei by micro dilution method
Staphylococcus aureus [17] = assay: Antibacterial activity against Staphylococcus aureus after 24 hrs by broth micro dilution method; summary of the method: as §1
Candida parapsilosis [18] = assay: Fungicidal activity against Candida parapsilosis by micro dilution method; conditions: Lodderomyces parapsilosis
Candida dubliniensis [19] = assay: Antifungal activity against Candida dubliniensis after 20 hrs by agar dilution method
Candida albicans [20] = assay: Fungicidal activity against Candida albicans by micro dilution method
Candida albicans [21] = assay: Antifungal activity against Candida albicans clinical isolate after 20 hrs by agar dilution method
Candida tropicalis [22] = assay: Fungicidal activity against Candida tropicalis by micro dilution method
Candida albicans [23] = assay: Antifungal activity against Candida albicans after 20 hrs by agar dilution method; summary of the method: as §2
Pseudomonas aeruginosa [24] = assay: Bactericidal activity against Pseudomonas aeruginosa ATCC 27853 after 18 to 24 hrs; conditions: read-out: MBC99.9
Summary of the method: (§4)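 MBC taken as the lowest concentration that killed the bacteria completely.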

Streptococcus pyogenes [25] = assay: Antibacterial activity against Streptococcus pyogenes clinical isolate after 24 hrs by broth micro dilution method
Candida dubliniensis [26] = assay: Fungicidal activity against Candida dubliniensis by micro dilution method
Streptococcus pyogenes [27] = assay: Bactericidal activity against Streptococcus pyogenes clinical isolate after 18 to 24 hrs; conditions: read-out: MBC99.9
Klebsiella pneumoniae [28] = assay: Antibacterial activity against Klebsiella pneumoniae clinical isolate after 24 hrs by disc diffusion method
Pseudomonas aeruginosa [29] = assay: Antibacterial activity against Pseudomonas aeruginosa ATCC 27853 after 24 hrs by broth micro dilution method; conditions: ATCC 27853, 24 h; summary of the method: as §1
Staphylococcus aureus [30] = assay: Bactericidal activity against Staphylococcus aureus after 18 to 24 hrs; conditions: read-out: MBC99.9; summary of the method: as §4
Klebsiella pneumoniae [31] = assay: Bactericidal activity against Klebsiella pneumoniae clinical isolate after 18 to 24 hrs; conditions: read-out: MBC99.9
Candida tropicalis [32] = assay: Antifungal activity against Candida tropicalis clinical isolate after 20 hrs by agar dilution method
Staphylococcus aureus [33] = assay: Antibacterial activity against Staphylococcus aureus after 24 hrs by disc diffusion method; summary of the method: as §3
Candida parapsilosis [34] = assay: Antifungal activity against Candida parapsilosis clinical isolate after 20 hrs by agar dilution method; conditions: Lodderomyces parapsilosis
Escherichia coli [35] = assay: Bactericidal activity against Escherichia coli ATCC 25922 after 18 to 24 hrs; conditions: read-out: MBC99.9; summary of the method: as §4
Escherichia coli [36] = assay: Antibacterial activity against Escherichia coli ATCC 25922 after 24 hrs by disc diffusion method; summary of the method: as §3

What does the source list for `CCCCCC[C@@H](O)CC1C(CCC)=NOC1CCCCCCCC(=O)OC` (stereo partly specified)?
MIC (Escherichia coli [1]): 25 µg/mL (≈ 62.9 µM); MIC (Klebsiella pneumoniae [2]): 25 µg/mL (≈ 62.9 µM); MIC90 (Candida tropicalis [3]): 64 µg/mL (≈ 161 µM); MIC90 (Pichia kudriavzevii [4]): 64 µg/mL (≈ 161 µM); MFC (Nakaseomyces glabratus [5]): 256 µg/mL (≈ 644 µM); MIC90 (Nakaseomyces glabratus [6]): 32 µg/mL (≈ 80.5 µM); diameter of the inhibition zone (DIZ) (Streptococcus pyogenes [7]): 23.2 mm; MFC (Candida albicans [8]): 256 µg/mL (≈ 644 µM); MFC (Candida parapsilosis [9]): > 256 µg/mL; MIC90 (Candida albicans [10]): 128 µg/mL (≈ 322 µM); MFC (Candida tropicalis [11]): 256 µg/mL (≈ 644 µM); MIC90 (Candida tropicalis [12]): > 256 µg/mL; MIC90 (Candida parapsilosis [13]): 32 µg/mL (≈ 80.5 µM); diameter of the inhibition zone (DIZ) (Pseudomonas aeruginosa [14]): 32.5 mm; MFC (Candida albicans [15]): > 256 µg/mL; MFC (Pichia kudriavzevii [16]): 128 µg/mL (≈ 322 µM); MIC (Staphylococcus aureus [17]): 25 µg/mL (≈ 62.9 µM); MFC (Candida parapsilosis [18]): 128 µg/mL (≈ 322 µM); MIC90 (Candida dubliniensis [19]): 32 µg/mL (≈ 80.5 µM); MFC (Candida albicans [20]): 256 µg/mL (≈ 644 µM); MIC90 (Candida albicans [21]): 32 µg/mL (≈ 80.5 µM); MFC (Candida tropicalis [22]): > 256 µg/mL; MIC90 (Candida albicans [23]): 128 µg/mL (≈ 322 µM); MBC (Pseudomonas aeruginosa [24]): 50 µg/mL (≈ 126 µM); MIC (Streptococcus pyogenes [25]): 25 µg/mL (≈ 62.9 µM); MFC (Candida dubliniensis [26]): 256 µg/mL (≈ 644 µM); MBC (Streptococcus pyogenes [27]): 50 µg/mL (≈ 126 µM); diameter of the inhibition zone (DIZ) (Klebsiella pneumoniae [28]): 19.2 mm; MIC (Pseudomonas aeruginosa [29]): 25 µg/mL (≈ 62.9 µM); MBC (Staphylococcus aureus [30]): 50 µg/mL (≈ 126 µM); MBC (Klebsiella pneumoniae [31]): 100 µg/mL (≈ 252 µM); MIC90 (Candida tropicalis [32]): 64 µg/mL (≈ 161 µM); diameter of the inhibition zone (DIZ) (Staphylococcus aureus [33]): 22.6 mm; MIC90 (Candida parapsilosis [34]): 128 µg/mL (≈ 322 µM); MBC (Escherichia coli [35]): 50 µg/mL (≈ 126 µM); diameter of the inhibition zone (DIZ) (Escherichia coli [36]): 27.6 mm
